In ChEMBL document CHEMBL1671808, “Brassinin oxidase mediated transformation of the phytoalexin brassinin: structure of the elusive co-product, deuterium isotope effect and stereoselectivity” (2011):
Several values for one entry are separate records, joined by “and”; a condition that tells them apart may be missing. Identical values can stand only once. One block for each compound: values may come before it. Activity calls are given as the source filed them. No cut-off for these calls is given here.

Legend:
[1] = system: Plenodomus lingam; assay: Activity of Leptosphaeria maculans BoLm at 0.05 to 2.8 mM
How it was run: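 Purified BOLm from 3-phenylindole-induced L. maculans BJ-125 cultures; substrate varied 0.05–2.8 mM with saturating PMS (1.0 mM) in 20 mM DEA pH 8.2, 1 mM DTT, 0.1% Triton X-100; 20 °C, 20 min; EtOAc extraction, HPLC-DAD quantitation of indole-3-carboxaldehyde against calibration curves; kcat, Km from saturation curves; four independent experiments.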

[2] = system: Plenodomus lingam; assay: Ratio of kcat to Km for Leptosphaeria maculans BoLm to ratio of kcat to Km for Leptosphaeria maculans BoLm with the deuterated substrate; details: tested as the 2H-labelled form
[3] = system: Plenodomus lingam; assay: Ratio of kcat to Km for Leptosphaeria maculans BoLm
How it was run: (§1)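 BOLm purified from 3-phenylindole-induced L. maculans BJ-125 liquid cultures. Assay buffer: 20 mM DEA pH 8.2, 1.0 mM DTT, 0.1% Triton X-100, with 1.0 mM PMS as electron acceptor, which is saturating. Substrate was varied over 0.05–1.0 mM for brassinin or 0.05–2.8 mM for the carbamate. Reactions ran 20 min at 20 °C and were stopped and extracted with EtOAc. Indole-3-carboxaldehyde was quantified by HPLC-DAD against calibration curves. kcat and Km were taken from saturation curves. Four independent experiments.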

[4] = system: Plenodomus lingam; assay: Activity of Leptosphaeria maculans BoLm; how it was run: as §1
[5] = system: Plenodomus lingam; assay: Antifungal activity against Leptosphaeria maculans isolate BJ 125 assessed as growth inhibition at 0.50 mM relative to control; assay type: functional; design: scale not given: the % may be the effect or the level left
How it was run: (§2)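 Mycelial growth inhibition of L. maculans isolate BJ 125 tested at 0.50, 0.25 and 0.12 mM; growth compared with control cultures grown without compound under otherwise identical conditions.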

[6] = system: Plenodomus lingam; assay: Inhibition of Leptosphaeria maculans BoLm assessed as conversion of brassinin to indole-3-carboxaldehyde at 0.60 mM
How it was run: (§3)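 Initial-velocity assays with purified BOLm: product added at fixed 0.30 or 0.60 mM, brassinin varied 0.05–0.30 mM at saturating PMS (1 mM); also PMS varied […] with brassinin fixed at 0.05, 0.10 or 0.15 mM; standard DEA pH 8.2 assay, HPLC quantitation.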

[7] = system: Plenodomus lingam; assay: Antifungal activity against Leptosphaeria maculans isolate BJ 125 assessed as growth inhibition; assay type: functional; design: scale not given: the % may be the effect or the level left; how it was run: as §2
[8] = system: Plenodomus lingam; assay: Inhibition of Leptosphaeria maculans BoLm assessed as conversion of brassinin to indole-3-carboxaldehyde at 0.30 mM; how it was run: as §3
[9] = system: Plenodomus lingam; assay: Activity of Leptosphaeria maculans BoLm in presence of IAA reagent relative to control
How it was run: (§4)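 Purified BOLm was incubated in a reaction buffer with each modifier: BUT 10 mM, EAM 2.5 mM, NAI 2.5 mM or DEPC 2.5 mM in 100 mM phosphate pH 7.5; IAA 2.5 mM in 100 mM MES pH 6.0; PMSF 2.5 mM in 100 mM phosphate pH 8.1. Residual activity was then read in the standard brassinin/PMS HPLC assay. Result is specific activity as a percentage of untreated enzyme.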

[10] = system: Plenodomus lingam; assay: Activity of Leptosphaeria maculans BoLm in presence of H218O relative to Brassinin; details: tested as the 2H-labelled form
[11] = system: Plenodomus lingam; assay: Activity of Leptosphaeria maculans BoLm at 0.05 to 1.0 mM; how it was run: as §1
[12] = system: Plenodomus lingam; assay: Activity of Leptosphaeria maculans BoLm in presence of EAM reagent relative to control; how it was run: as §4
[13] = system: Plenodomus lingam; assay: Selectivity ratio of compound to dideuterated brassinin for Leptosphaeria maculans BoLm activity
How it was run: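 Kinetic isotope effect = (kcat/Km)H / (kcat/Km)D. Purified BOLm at pH 8.2 with saturating PMS (1.0 mM), 20 °C, 20 min. Substrate was varied over 0.05–1.0 mM (brassinin series) or 0.05–2.8 mM (carbamate series), comparing natural-abundance and deuterated substrates. Product was quantified by HPLC. Four independent experiments.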

[14] = system: Plenodomus lingam; assay: Activity of Leptosphaeria maculans BoLm in presence of DEPC reagent relative to control; how it was run: as §4
[15] = system: Plenodomus lingam; assay: Activity of Leptosphaeria maculans BoLm in presence of PMSF reagent relative to control; how it was run: as §4
[16] = system: Plenodomus lingam; assay: Activity of Leptosphaeria maculans BoLm relative to Brassinin; details: tested as the 2H-labelled form
[17] = system: Plenodomus lingam; assay: Activity of Leptosphaeria maculans BoLm in presence of WRK reagent relative to control
How it was run: (§5)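 Purified BOLm was treated with the carboxyl-specific reagent (WRK or EDC, 5–50 mM) in 100 mM MES pH 6.0 at 20 °C. Aliquots taken at time intervals were assayed for residual activity in the standard brassinin/PMS HPLC assay. Activity is given as a percentage of untreated enzyme. For WRK, kobs came from ln residual activity versus time, and K_I and k2 from 1/kobs versus 1/[WRK].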

[18] = system: Plenodomus lingam; assay: Activity of Leptosphaeria maculans BoLm in presence of NAI reagent relative to control; how it was run: as §4
[19] = system: Plenodomus lingam; assay: Activity of Leptosphaeria maculans BoLm in presence of EDC reagent relative to control; how it was run: as §5
[20] = system: Plenodomus lingam; assay: Activity of Leptosphaeria maculans BoLm in presence of BUT reagent relative to control; how it was run: as §4

- kcat [1]: 5.62 s⁻¹
- kcat ([1]; tested as the 2H-labelled form): 1.15 s⁻¹
- Ratio [2]: 3.9
- kcat/Km [3]: 9040 M⁻¹ s⁻¹
- kcat/Km ([3]; tested as the 2H-labelled form): 2300 M⁻¹ s⁻¹
- Km [4]: 622 µM
- Km ([4]; tested as the 2H-labelled form): 501 µM
Compound: COC(=O)NCc1c[nH]c2ccccc12

- inhibition [6]: inactive
Compound: CSC(N)=S
- Activity [5]: 18%
- Activity [7]: 18%

- inhibition [8]: inactive
Compound: O=Cc1c[nH]c2ccccc12

Compound: CSC(=S)NCc1c[nH]c2ccccc12
- Activity [9]: 106%
- Activity [10]: 23%
- kcat [11]: 0.95 s⁻¹
- kcat ([11]; tested as the 2H-labelled form): 0.28 s⁻¹
- Activity [12]: 97%
- Ratio [13]: 4
- Activity [14]: 103%
- Activity [15]: 108%
- Activity [16]: 26%
- Activity [17]: 17%
- Activity [18]: 111%
- Activity [19]: 38%
- kcat/Km [3]: 9900 M⁻¹ s⁻¹
- Km [4]: 96 µM
- Km ([4]; tested as the 2H-labelled form): 151 µM and 94 µM and 96 µM
- kcat ([4]; tested as the 2H-labelled form): 0.84 s⁻¹ and 0.47 s⁻¹
- Activity [20]: 95%
